Test [1] deals with F298V mutant of CYP199A4. Put plainly: Spin state determination by UV-vis spectroscopy, F298V mutant. It is filed as binding, Rhodopseudomonas palustris. The essentials:
(§1)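 Mutant was produced and purified as for WT. UV-vis spectra of the substrate-treated enzyme were recorded at 30 °C. The percentage low-to-high-spin shift of the ferric heme was estimated to about ±5%.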

Test [2] relates to F182L mutant of CYP199A4. Put plainly: Spin state determination by UV-vis spectroscopy, F182L variant. It is filed as binding, Rhodopseudomonas palustris. The essentials:
as §1

The target of test [3] is T1, CYP199A4 (Rhodopseudomonas palustris, UniProt Q2IU02).
T1 sequence (Q2IU02 1-410): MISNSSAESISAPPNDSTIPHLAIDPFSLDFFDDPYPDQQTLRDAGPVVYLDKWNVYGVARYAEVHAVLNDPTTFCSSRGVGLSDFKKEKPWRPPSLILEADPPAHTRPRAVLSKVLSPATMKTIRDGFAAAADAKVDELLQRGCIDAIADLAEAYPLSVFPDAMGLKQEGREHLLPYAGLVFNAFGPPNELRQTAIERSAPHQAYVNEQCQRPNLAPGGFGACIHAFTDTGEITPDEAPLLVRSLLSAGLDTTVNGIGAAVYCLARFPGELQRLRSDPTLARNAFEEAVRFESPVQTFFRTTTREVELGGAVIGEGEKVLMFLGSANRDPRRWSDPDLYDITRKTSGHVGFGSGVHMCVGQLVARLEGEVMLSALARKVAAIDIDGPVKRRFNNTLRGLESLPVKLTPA
The conditions noted are these: WT CYP199A4, cited from earlier work.

Test [4] deals with F298V mutant of CYP199A4. Description: In vitro NADH turnover assay and metabolite analysis, F298V mutant. Format: biochemical, Rhodopseudomonas palustris. The essentials:
(§2)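 Mutant was expressed and purified as for WT, with glycerol removed by gel filtration. NADH was added to ~320 μM, then substrate at 1 mM final. NADH oxidation was followed at A340 (ε 6.22 mM⁻¹cm⁻¹). Values are mean ± S.D., n ≥ 3.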

Test [5] deals with T1, CYP199A4. The conditions noted are these: WT CYP199A4, cited from earlier work. The source holds these as a separate data set.
Test [6] deals with F182L mutant of CYP199A4. Put plainly: In vitro NADH turnover assay and metabolite analysis, F182L mutant. It is filed as biochemical, Rhodopseudomonas palustris. The method in brief:
as §2

Test [7] addresses T1, CYP199A4. The following applies: WT CYP199A4; cited from earlier work.
The target of test [8] is T1, CYP199A4. Put plainly: Spin state determination by UV-vis spectroscopy. The following applies: WT CYP199A4, 50 mM Tris, pH 7.4. Format: binding.
Test [9] addresses T1, CYP199A4. Put plainly: Dissociation constant determination by UV-vis binding titration. The method in brief: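 UV-vis titration at 30 °C: enzyme diluted to 0.5–2.0 μM in 50 mM Tris, pH 7.4. Substrate was added from 1, 10 or 100 mM stocks in ethanol or DMSO. Soret peak-to-trough absorbance difference was recorded over 700–250 nm. Kd came from fitting ΔA against total substrate concentration to the tight-binding quadratic equation.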

The target of test [10] is T1, CYP199A4. Description: In vitro NADH turnover assay and metabolite analysis. It is filed as biochemical. The following applies: for PFR (product formation rate): WT CYP199A4 0.5 μM, 50 mM Tris, pH 7.4.

Like-named read-outs stand apart in the source and are kept apart here.

By Kd is commonly meant a measure of binding affinity in units of concentration. For the molecule `O=C(O)c1ccc(-c2ccccc2)cc1` [4‐phenylBA, 4‐phenylbenzoic acid], the High-spin species in the test with F298V mutant of CYP199A4 [1] was no less than 85%; in the test on F182L mutant of CYP199A4 [2], roughly 10%. The NADH oxidation rate on CYP199A4 [3] was 902 ± 34 min⁻¹; in the test on F298V mutant of CYP199A4 [4] (F298V mutant), 1030 ± 90 min⁻¹; in the test with F182L mutant of CYP199A4 [6], 75 ± 0.3 min⁻¹. For the same molecule, the “Oxidation by the F298V mutant (in words)” value with F298V mutant of CYP199A4 [4] (F298V mutant) was “unable to oxidise”. Besides, the “HS [%]” value on CYP199A4 [5] is 90%. Besides, the Coupling efficiency in the test with F182L mutant of CYP199A4 [6] worked out at 30%. The “Proportion of 4-(3′-hydroxyphenyl)benzoic acid among metabolites” value in the test with F182L mutant of CYP199A4 [6] (RT 16.2 min) is 9%. The Kd at CYP199A4 [7] is 1700 ± 100 nM.

Take `COc1cccc(-c2ccc(C(=O)O)cc2)c1` [4‐(3′‐methoxyphenyl)BA, 4‐(3′‐methoxyphenyl)benzoic acid]: the “HS [%] (shift from low-spin to high-spin ferric heme)” value on CYP199A4 [8] and on CYP199A4 [8] (listed as 4‐(3′‐Methoxyphenyl)benzoic acid) was no less than 95% in each case. The affinity at CYP199A4 [9], expressed as Kd, was 600 ± 100 nM.

In the case of `CC(C)(C)c1ccc(C(=O)O)cc1` [4‐tert‐butylBA, 4‐tert‐butylbenzoic acid], at CYP199A4 [3], the Coupling was 100±13%, the NADH oxidation rate was 227 ± 4 min⁻¹ and the “PFR (product formation rate)” value was 227 ± 32 min⁻¹. Moreover, on CYP199A4 [5], the “HS [%]” value is listed as no less than 95%. The Kd on CYP199A4 [7] is 39000 ± 2000 nM.

With `COc1ccc(C(=O)O)cc1` [4‐methoxyBA, 4‐methoxybenzoic acid], at CYP199A4 [3] (ref 8c), the Coupling is 91±10%, the NADH oxidation rate is 1340 ± 30 min⁻¹ and the “PFR (product formation rate)” value was 1220 ± 120 min⁻¹. In addition, on CYP199A4 [5] (ref 8c), the “HS [%]” value is listed as no less than 95%.

As to `O=C(O)c1ccc(C(=O)c2ccccc2)cc1` [4‐benzoylBA, 4‐benzoylbenzoic acid], the “HS [%] (shift from low-spin to high-spin ferric heme)” value on CYP199A4 [8] was “type II^[c]”; on CYP199A4 [8] (listed as 4‐benzoylbenzoic acid) it was “type II”. At CYP199A4 [9], this molecule gave a Kd of 2300 ± 400 nM.

Consider `O=C(O)c1ccc(C2CCCCC2)cc1` [4‐cyclohexylBA, 4‐cyclohexylbenzoic acid], for which, on CYP199A4 [10] (WT CYP199A4), the “Product selectivity: 4-(1-hydroxycyclohexyl)benzoic acid (benzylic hydroxylation)” value is 24%. Also, the High-spin species with F298V mutant of CYP199A4 [1] is given as no less than 85%. This molecule also came in with a High-spin species in the test on F182L mutant of CYP199A4 [2] of 90%. Besides, at CYP199A4 [3], the Coupling is given as 33±2%, the NADH oxidation rate is 169 ± 11 min⁻¹ and the “PFR (product formation rate)” value was 52 ± 6 min⁻¹. Further, in the test on F298V mutant of CYP199A4 [4] (F298V mutant), the Coupling efficiency is 31±9% and the NADH oxidation rate stood at 162 ± 55 min⁻¹. For the same molecule, in the test with F298V mutant of CYP199A4 [4] (F298V variant), the “Product selectivity: 4-(1-hydroxycyclohexyl)benzoic acid (benzylic hydroxylation)” value is 34%. Also, the “HS [%]” value at CYP199A4 [5] was no less than 95%. Besides, at CYP199A4 [7], the Kd was 450 ± 50 nM.

For `O=C(O)c1ccc(Cc2ccccc2)cc1` [4‐benzylBA, 4‐benzylbenzoic acid], on CYP199A4 [10] (WT CYP199A4), the “Coupling (percentage of NADH utilised for formation of oxidation products)” value is 95±11%. Further, the figures for the “PFR (product formation rate)” value on CYP199A4 [10] and at CYP199A4 [10] (listed as 4‐Benzylbenzoic acid) were 522 ± 61 min⁻¹ and 522 min⁻¹, respectively. Besides, at CYP199A4 [8], the “HS [%] (shift from low-spin to high-spin ferric heme)” value is recorded as 90%. Further, the Kd on CYP199A4 [9] stood at 5200 ± 250 nM.

`COc1ccc(-c2ccc(C(=O)O)cc2)cc1` [4‐(4′‐methoxyphenyl)BA, 4‐(4′‐methoxyphenyl)benzoic acid]: the “Coupling (percentage of NADH utilised for formation of oxidation products)” value on CYP199A4 [10] (WT CYP199A4) was no more than 1%. Moreover, the “HS [%] (shift from low-spin to high-spin ferric heme)” value at CYP199A4 [8] is recorded as roughly 10%. This molecule showed a Kd on CYP199A4 [9] of 100000 ± 10000 nM.

Values taken from paper PMC10092897 (Chemistry (Weinheim an Der Bergstrasse, Germany), 2022).
